In ChEMBL document CHEMBL4513216, “Probing the Open Global Health Chemical Diversity Library for Multistage-Active Starting Points for Next-Generation Antimalarials” (ACS Infect Dis, 2020) one finds cytotoxicity data, which are given here for 71 compounds.

Molecules are shown by their SMILES.

This data set can be described thus: Toxicity liver stage against HepG2, at 10uM. It is filed as cell-based. More on the design: test concentration 10 uM, cell line HepG2-A16-CD81EGFP. As to conditions: human, HepG2-A16-CD81EGFP cells; read-out: INHIBITION
The method, boiled down: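 Uninfected HepG2-A16-CD81EGFP cells, 3 × 10^3 per well, 1536-well, plated on prespotted compound at 10 μM final, parasite-free screening media added to match infected plates; puromycin 10 μM positive, DMSO 0.5% negative; run in parallel with 48 h PbLuc assay at 37 °C, 5% CO2; viability by CellTiter-Glo luminescence, normalized to controls.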
In the case of `c1ccc(O[C@H]2COCCN(Cc3cccc4c3OCO4)C2)cc1`, the cytotoxicity at 10 µM turned out to be 3.53%.

As to `Cc1n[nH]c2c1C(c1ccc(F)cc1)SCC(=O)N2` (stereo unspecified), the cytotoxicity at 10 µM is 2.06%.

As to `O=C(Cn1ccc2ccccc21)NC[C@@H]1CCCN2CCCC[C@H]12`, the cytotoxicity at 10 µM was -4.16%.

As to `COCC(=O)N1CCC(c2ccc(OC)cc2)C1` (stereo unspecified), the cytotoxicity at 10 µM was 1.81%.

As for `Cn1cc(CN2CCc3c(c(COCC#N)nn3C)C2)cn1`, the cytotoxicity at 10 µM was -2.45%.

`CN(C)Cc1nn(C)c2c1CN(C(=O)c1cccc(C#N)c1)C2`: the cytotoxicity at 10 µM turned out to be 7.38%.

As to `O=C(c1ccnnc1)N1C[C@H]2CCC[C@@H](OCc3cccnc3)[C@@H]2C1`, the cytotoxicity at 10 µM turned out to be 5.19%.

Consider `O=C(C1CCOCC1)N1CCO[C@@H]2[C@@H](OCc3ccncc3)CC[C@@H]21`, for which the cytotoxicity at 10 µM was found to be 8.5%.

For the compound `COCC1COCCC12CCN(C(=O)CC1Cc3ccccc3C1)CC2` (stereo unspecified), the cytotoxicity at 10 µM is 4.03%.

Take `COCC1CN(C(=O)C2=CCCC2)Cc2cnn(CC3CC3)c21` (stereo unspecified): the cytotoxicity at 10 µM is 9.61%.

On to `CC(C)CCNC(=O)c1c(-n2cnnn2)sc2c1CCCC2`, for which the cytotoxicity at 10 µM is 8.79%.

Take `CNC(=O)[C@H]1C[C@@H]2CN(S(=O)(=O)c3ccccc3)C[C@@H]2N1C(C)=O`: the cytotoxicity at 10 µM is -10.4%.

On to `Cc1ccc2c(cnn2CCC(=O)NCc2csc(C)n2)c1`, for which the cytotoxicity at 10 µM is 1.14%.

For the compound `CCn1nc(C)c(C(=O)Nc2ccc3c(c2)C(C)(C)C(=O)N3C)c1C`, the cytotoxicity at 10 µM worked out at 6.42%.

In the case of `CCOc1ccccc1Nc1nc2c(C)nn(C)c2c(=O)n1C`, the cytotoxicity at 10 µM was -7.53%.

As for `O=C(NCCc1cc2nc(-c3ccncc3)ccn2n1)C1CC1`, the cytotoxicity at 10 µM came to 5.82%.

`CN1CCC(Cc2cccc(-c3cc(F)ccc3C(=O)O)n2)CC1`: the cytotoxicity at 10 µM was -3.22%.

Turning to `CC(C)N1CCC(Cc2cc(-c3cccc(C(=O)O)c3)ncn2)CC1`, the cytotoxicity at 10 µM is -8.99%.

For the compound `CC(C)C(=O)N1CCC(Cc2nccnc2Nc2ccccn2)CC1`, the cytotoxicity at 10 µM is -7.08%.

Consider `Cc1c[nH]nc1C1CCCN(C(=O)c2c(C)noc2C)C1` (stereo unspecified), for which the cytotoxicity at 10 µM was -3.53%.

For `Cn1ccc(C(=O)N2CCC(Cc3cccc4ncccc34)C2)n1` (stereo unspecified), the cytotoxicity at 10 µM was -4.83%.

In the case of `Cc1cc(Br)cnc1N(C)CC1CCOC1` (stereo unspecified), the cytotoxicity at 10 µM amounted to 4.99%.

For `CC(C)N(CC(C)(C)O)C(=O)NC1CC1`, the cytotoxicity at 10 µM worked out at 5.73%.

As to `CCCC(=O)NC1CCCN(C(=O)c2ccc(C)nc2)C1` (stereo unspecified), the cytotoxicity at 10 µM turned out to be 17.5%.

On to `COC(=O)c1sc2cccc(F)c2c1CNC(=O)C1CCOC1` (stereo unspecified), for which the cytotoxicity at 10 µM is 8.97%.

Consider `CN1CCC(CCNC(=O)N2CCN(Cc3ccon3)CC2)CC1`, for which the cytotoxicity at 10 µM is -6.49%.

In the case of `Cc1n[nH]c(C2CN(CC(=O)NCCC3=CCCCC3)CCO2)n1` (stereo unspecified), the cytotoxicity at 10 µM stood at 12.9%.

Regarding `CCSc1ccc(C(=O)N2CCCC2C(=O)N2CCOCC2)cn1` (stereo unspecified), the cytotoxicity at 10 µM was -6.98%.

As to `CN(CCCc1n[nH]c(N)c1C#N)C(=O)NC1CC1`, the cytotoxicity at 10 µM was found to be 5.85%.

`Cc1[nH]c2ccccc2c1CCNC(=O)N1CCC2(C1)OCCO2`: the cytotoxicity at 10 µM is 1.12%.

Turning to `Cc1noc(CN2CCN(CC(C)O)CC2)n1` (stereo unspecified), the cytotoxicity at 10 µM is -10%.

Consider `CC(CNC(=O)c1cccnc1Oc1cccnc1)N(C)C` (stereo unspecified), for which the cytotoxicity at 10 µM is -14%.

For `Cc1ccc(-c2nc(CN3CCOC(Cn4cccn4)C3)cs2)o1` (stereo unspecified), the cytotoxicity at 10 µM was -8.86%.

Turning to `CN(Cc1cccs1)C(=O)CN1CCCC1Cn1cncn1` (stereo unspecified), the cytotoxicity at 10 µM is -15.6%.

As for `NC(=O)C1CCN(C(=O)Cn2nc(-c3ccccc3)oc2=O)C1` (stereo unspecified), the cytotoxicity at 10 µM is -13%.

Regarding `CC(C)C1CN(C(=O)c2nccnc2N)CCS1` (stereo unspecified), the cytotoxicity at 10 µM is -8.54%.

As for `Cc1nn(C)c(N2CCOCC2)c1CNC(C)c1cccnc1` (stereo unspecified), the cytotoxicity at 10 µM was -13.6%.

With `CN(C)CCO[C@H]1CN(C(=O)c2ccc(C#N)cc2)[C@@H]2COC[C@H]12`, the cytotoxicity at 10 µM was 0.929%.

Take `CSCc1noc(CN2CC3(CCCC3)CC2=O)n1`: the cytotoxicity at 10 µM amounted to 4.29%.

With `O=c1[nH]c(-c2cccnc2)nc2c1CCN(S(=O)(=O)N1CCCC1)C2`, the cytotoxicity at 10 µM turned out to be 0.384%.

Turning to `Cc1ccc(CSc2nc(N)cc(NCCS(=O)(=O)N(C)C)n2)cc1`, the cytotoxicity at 10 µM came out at 0.479%.

`CC(c1ccc(-c2cnc(N)nc2)cc1)N1CCOCC1` (stereo unspecified): the cytotoxicity at 10 µM stood at 1.97%.

On to `O=C(c1scc2c1OCCO2)N1CCC(Cc2cccc(CO)c2)C1` (stereo unspecified), for which the cytotoxicity at 10 µM was 6.01%.

As to `CCC(=O)c1ccc(OCC(=O)NC(C)c2ncnn2CC)cc1` (stereo unspecified), the cytotoxicity at 10 µM stood at 1.9%.

In the case of `COc1ccc(Cl)cc1S(=O)(=O)N(C)CC(N)=O`, the cytotoxicity at 10 µM is 7.82%.

Take `CC1CCN(S(=O)(=O)NCC2CCOc3ccccc3C2)CC1` (stereo unspecified): the cytotoxicity at 10 µM was -1.25%.

As for `COCCN(C)C[C@@H]1CN(C(=O)c2cccc(C(F)(F)F)c2)C[C@@H]1CO`, the cytotoxicity at 10 µM was -17.5%.

Turning to `COCCn1ccnc1C1CCCN(C(=O)CSCC2CC2)C1` (stereo unspecified), the cytotoxicity at 10 µM is -14.6%.

Consider `COc1c(C2CCCN2CC(=O)Nc2cc(C)nn2C)c(C)nn1C` (stereo unspecified), for which the cytotoxicity at 10 µM worked out at 3.72%.

Regarding `COc1cccc2cc(CNC(=O)N3CCS(=O)(=O)CC3)oc12`, the cytotoxicity at 10 µM was -19.3%.

Regarding `O=C(COc1ccccc1)NCCNC(=O)c1scnc1Cl`, the cytotoxicity at 10 µM was -4.83%.

On to `Cc1ccccc1CCNC(=O)CN1CCCC(Cn2cncn2)C1` (stereo unspecified), for which the cytotoxicity at 10 µM is -5.04%.

Take `Cc1cc(CN(C)C(=O)c2ccc(F)c(C(F)(F)F)c2)no1`: the cytotoxicity at 10 µM was -10%.

With `CC(C)C(C)NC(=O)c1cc(Br)c2c(c1)OCCO2` (stereo unspecified), the cytotoxicity at 10 µM was -9.89%.

`Cc1ccccc1OCCN1CCCC(c2cc(C(N)=O)[nH]n2)C1` (stereo unspecified): the cytotoxicity at 10 µM is -14.3%.

With `Cc1nc(C2CCCN(C(=O)c3cc(Cl)c4c(c3)OCO4)C2)no1` (stereo unspecified), the cytotoxicity at 10 µM is -2.09%.

As for `Cc1cnn(CC2CCCCN2C(=O)c2csc(C)n2)c1` (stereo unspecified), the cytotoxicity at 10 µM was -1.16%.

As for `O=C(C1CCOCC1)N1C[C@H]2CCC[C@@]2(COc2cccnc2)C1`, the cytotoxicity at 10 µM is -1.18%.

In the case of `O=C(c1ccccn1)N1CCC2(CC1)COC(COCC1CC1)C2` (stereo unspecified), the cytotoxicity at 10 µM turned out to be 5.14%.

For `COCc1nn(C(C)C)c2c1CCN(Cc1cccs1)C2`, the cytotoxicity at 10 µM was -9.55%.

Consider `CN1CC(=O)N(c2cccc(F)c2)CC12CCN(Cc1ccsc1)C2` (stereo unspecified), for which the cytotoxicity at 10 µM was determined as 4.93%.

Turning to `CC(C)CS(=O)(=O)N1CCC2(CN(c3ccsc3)C(=O)CN2C)C1` (stereo unspecified), the cytotoxicity at 10 µM stood at 6.88%.

As to `Cc1cccc(CN2CCc3nnc(Cn4cccc4)n3CC2)n1`, the cytotoxicity at 10 µM was 1.7%.

With `Cc1occc1C(=O)N1CCCC2(CCN(CCN3CCCC3)C2=O)C1` (stereo unspecified), the cytotoxicity at 10 µM was -9.18%.

On to `CN(C)C[C@]12COC[C@H]1CN(C(=O)Cc1ccc3c(c1)OCO3)C2`, for which the cytotoxicity at 10 µM was -9.94%.

As to `c1ccc(CN2CCc3c(COCC4CC4)cncc3C2)nc1`, the cytotoxicity at 10 µM came out at 2.41%.

For the compound `Cn1ccnc1CN1CCC2(CC1)Cc1ccccc1CNC2=O`, the cytotoxicity at 10 µM was -1.6%.

Turning to `CN(C)c1ncc2c(n1)C1(CCN(Cc3ccccc3F)C1)COC2` (stereo unspecified), the cytotoxicity at 10 µM was determined as 10.6%.

As for `O=C([C@@H]1CCO[C@@H]2CCN(Cc3cccs3)C[C@H]21)N1CCCCO1`, the cytotoxicity at 10 µM is 5.77%.

Take `Cc1ccc2c(n1)N(C)CCN(C(=O)NC(C)C)C2`: the cytotoxicity at 10 µM was -3.38%.

As for `CCCn1nccc1NC(=O)CN1CCc2cnc(CC)nc2C1`, the cytotoxicity at 10 µM is 2.31%.
